Results from ChEMBL document CHEMBL4513216, “Probing the Open Global Health Chemical Diversity Library for Multistage-Active Starting Points for Next-Generation Antimalarials” (ACS Infect Dis, 2020).

Assay: Toxicity liver stage against HepG2, at 10uM
Assay type: cell-based
Design: test concentration 10 uM, cell line HepG2-A16-CD81EGFP
Details: human, HepG2-A16-CD81EGFP cells; read-out: INHIBITION
Procedure, shortened: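 Uninfected HepG2-A16-CD81EGFP cells, 3 × 10^3 per well, 1536-well, plated on prespotted compound at 10 μM final, parasite-free screening media added to match infected plates; puromycin 10 μM positive, DMSO 0.5% negative; run in parallel with 48 h PbLuc assay at 37 °C, 5% CO2; viability by CellTiter-Glo luminescence, normalized to controls.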

| Compound | cytotoxicity at 10 µM [%] |
| --- | --- |
| CS(=O)(=O)NCC(=O)NC1(c2ccc(Cl)c(Cl)c2)CC1 | -10.7 |
| Cc1noc(C)c1CN1CCOC(CNc2cccnn2)C1 (stereo not given) | -19 |
| CC(C)c1nnc2sc(CC3CCS(=O)(=O)C3)nn12 (stereo not given) | -6.48 |
| O=C1CCC(=O)N1c1nn(Cc2c(F)cccc2Cl)cc1Cl | -11.3 |
| CN(C(=O)CCc1ccsc1)S(C)(=O)=O | 0.347 |
| Cc1nc(CO[C@H]2CN(C(=O)c3cnoc3C)[C@@H]3COC[C@H]23)cs1 | -107 |
| COCCC(=O)N1CCC2(CC1)CN(S(C)(=O)=O)Cc1ccccc1O2 | 3.73 |
| CCNC(=O)[C@@H]1C[C@H](N)CN1c1cc(C(F)(F)F)nc(N2CCCC2)n1 | -3.97 |
| NC(=O)c1ccc(C2CCCN2C(=O)CCc2nc3ccccc3s2)s1 (stereo not given) | -8.8 |
| Cc1nc(N(C)C)ncc1C(=O)N(Cc1ccncc1)CC1CCCO1 (stereo not given) | -1.59 |
| CCN(CC)C1CCN(C(=O)c2cc(CC(C)C)nn2CC)C1 (stereo not given) | -7.74 |
| COC(=O)c1cc(OC)c(OC)cc1NCc1c(C)noc1C | 4 |
| COc1ccc(-c2nnc(CN3CCCC3Cn3cncn3)o2)cc1 (stereo not given) | 3.02 |
| CC(C)c1nc(C2CCCN(Cc3nnc(C4CC4)o3)C2)no1 (stereo not given) | 5.65 |
| CC(C)C(C)NC(=O)CCN1C(=O)CCc2cc(F)ccc21 (stereo not given) | 8.91 |
| COc1ccc(OC)c(CNCCc2cc(F)cc3c2OCOC3)c1 | -8.08 |
| Cc1nc(N2CCCC2)nc2c1CCN(C(=O)N(C)C)CC2 | 7.05 |
| O=C(CN(Cc1ccco1)C1CC1)N1CCCCCC1 | -3.26 |
| N#CCCN(c1ccc(F)cc1)S(=O)(=O)CC1CCCCO1 (stereo not given) | 5.65 |
| Cc1ccoc1C1=NNC(=CN2CCn3c(nnc3C3CC3)C2)O1 | 7.65 |
| CN(Cc1n[nH]c2c1CCC2)c1nc(C2CCCC2)nc2c1CNC2 | -3.86 |
| CN1CC(C(=O)NC(C)(C)C)CC1=O (stereo not given) | -3.36 |

| Compound | cytotoxicity at 10 µM [%] |
| --- | --- |
| CC1(C)CC(CN2CCC3(CCC(=O)N(CCO)C3)CC2)CCO1 (stereo not given) | 18 |
| O=C(NCC1CC1)C1CCC2(CCN(C(=O)c3ccco3)CC2)O1 (stereo not given) | 5.91 |
| Cc1ccc(C2CSCCN2C(=O)c2cc(C(N)=O)cs2)o1 (stereo not given) | 5.48 |
| COc1ccccc1-c1cc(C(=O)N(C)C)c2cnn(C)c2n1 | 10.6 |
| COCC(=O)Nc1cc(Br)cnc1OCC(F)(F)F | -5.6 |
| Cc1nccc(N2C[C@H](NC(=O)CNS(C)(=O)=O)[C@@H](C3CC3)C2)n1 | -13.8 |
| c1cc(CN2C[C@@H]3COC[C@]3(COCC3CC3)C2)ccn1 | -3.29 |
| Cc1ccc(CN2C[C@H](C(=O)N3CCCCO3)[C@@H]3CCO[C@@H]3C2)o1 | 9.46 |
| Cc1cccc(CN2CCC3(CCCN(C(=O)N4CCCC4)C3)C2=O)n1 (stereo not given) | 8.76 |
| COCCNC(=O)Nc1cccc(COCCOC(C)C)c1 | 6.13 |
| CC(C)c1cnc(CN(C)C2CCN(CCc3cnn(C)c3)C2)o1 (stereo not given) | -7.12 |
| CS(=O)(=O)N1C[C@H]2CC[C@@H](C1)N(C(=O)CCn1cnc3ccccc31)C2 | 4.11 |
| CCSCCC(=O)Nc1ncn(Cc2ccccc2)n1 | 4.74 |
| CCCc1ccc(CN2CCC3(CCC(=O)N(C)CC3)CC2)o1 | -4.35 |
| CN(Cc1ccncc1)CC(c1cccs1)N1CCOCC1 (stereo not given) | -15.7 |
| CC(C)C(=O)N1CCC(c2nc3c([nH]2)CCCNC3=O)CC1 | 1.74 |
| COCC(=O)N1CCC(c2cc3n(n2)[C@@H](C(F)(F)F)C[C@@H](C)N3)CC1 | -26.5 |
| CC(=O)N1CCC(c2cc(C(F)(F)F)n3ccnc3n2)CC1 | 1.56 |
| CC(C)CCN1CC[C@H](c2nnc(Cc3c[nH]c4ccccc34)o2)C1 | 0.167 |
| F[C@@H]1CN(CC2CCCCC2)C[C@@H]1OCc1nc2ccccc2o1 | 1.9 |
| Cc1ccc(S(=O)(=O)c2ncccc2CN2CCCCC2)cc1 | -47.6 |
| CN(Cc1cncnc1)[C@H]1CN(Cc2ccco2)[C@@H]2CCCO[C@@H]21 | -78.7 |

| Compound | cytotoxicity at 10 µM [%] |
| --- | --- |
| Cc1ccc(NC(=O)CCc2ccco2)cc1N1CCOC1=O | -8.43 |
| Cc1nc(CN2CCCn3c(nc(Cn4ccnc4)cc3=O)C2)cs1 | -5.67 |
| Cc1ccccc1CC(=O)N(C)CC1(O)CCCN(c2ccccn2)C1 (stereo not given) | -18.3 |
| Cn1nccc1NC(=O)Cn1ccc(-c2ccc3c(c2)OCO3)n1 | -6.74 |
| COc1ccccc1CC(=O)N1CC[C@@]2(CCCO2)[C@@H](OC)C1 | 11.7 |
| CCOCc1cnc2n1CCN(C(=O)c1ccccc1)C2C (stereo not given) | -103 |
| CN1C(=O)CC(c2cnn(C)c2)C12CCN(C(=O)c1ccno1)CC2 (stereo not given) | -74.1 |
| CCn1c(N)nc2cc(C(=O)NCc3ccccc3Cl)cnc21 | -14.1 |
| Cc1nnc(C(C)Nc2cccc(COCCOC(C)C)c2)o1 (stereo not given) | 2.29 |
| CC(C)N1CCOC(CC(=O)N2CC(c3ccncc3)C2)C1 (stereo not given) | 7.44 |
| CN1CCN(S(=O)(=O)c2ccc(C(=O)N3CC[C@@H](O)C3)cc2)CC1=O | 2.7 |
| CC(C)COC(C)C(=O)NCCNC(=O)C(C)C (stereo not given) | -15.2 |
| Cn1c(NC(=O)CNC(=O)C2CCCC2)nc2cc(Cl)ccc21 | -4.53 |
| CCOCC(=O)NC1(c2nc(C)cs2)CCCC1 | -12.7 |
| Cc1nc2cc(OCc3nc(C(=O)NC(C)(CO)CO)co3)ccc2s1 | 47.6 |
| COCCC(=O)N1C[C@@H]2COC[C@]2(COCc2cccnc2)C1 | -4.23 |
| COCCCNC1N=C(n2nc(C)cc2C)Nc2sc3c(c21)CCCC3 (stereo not given) | 10.6 |
| Cc1oc(C(C)C)cc1C(=O)N1C[C@@H]2CC[C@H]1CN(c1ncccn1)C2 | -126 |
| c1cc(CNCC2CNc3ccnn3C2)cc(OC2CCCC2)n1 (stereo not given) | -3.02 |
| Cc1ccsc1CN(C)c1nc2c(cnn2C(C)(C)C)c(=O)[nH]1 | 33.3 |
| CCC1CN(Cc2nc(C(C)C)no2)CCC(=O)N1Cc1ccccc1 (stereo not given) | 5.08 |
| Cc1cccc(NCc2nc(C)ccc2O)c1 | -3.59 |

| Compound | cytotoxicity at 10 µM [%] |
| --- | --- |
| N#Cc1ccc(CN2CCOCC2)cc1 | -9.32 |
| COc1cccc(CCC2CCCN(C(=O)C3=NN(C)C(=O)CC3)C2)c1 (stereo not given) | -2.06 |
| CC1CCc2nn(CCNC(=O)Cc3cccs3)c(=O)cc2C1 (stereo not given) | 6.83 |
| CCC(O)Cn1nc(-c2ccc(C(=O)O)cc2)cc1-c1cccc(F)c1 (stereo not given) | 8.17 |
| O=C(c1cccnc1)N1CCC2(CC1)CCN(Cc1ccccn1)C2=O | 2.78 |
| COc1ccc(-c2cc(=O)n3c(n2)CCCCC3)cc1 | -14.1 |
| Cc1ccccc1OC1CN(Cc2c(C)nc3ccccn23)C1 | 43.3 |
| CNS(=O)(=O)c1csc(C(=O)N(C)Cc2ccccc2C)c1 | 6.78 |
| Cc1n[nH]c(CCC(=O)N2CCOC(Cc3ccc(F)cc3)C2)c1C (stereo not given) | -40.4 |
| CCn1ccc(CN(C)C(=O)CSc2nnc(N)s2)n1 | 3.45 |
| O=C(CSCc1ccncc1)N(Cc1ccsc1)C1CC1 | -11.2 |
| CC(NCC1=Cc2cc(Cl)ccc2OC1)c1nnc2n1CCCC2 (stereo not given) | -11.4 |
| O=C(CSC1CCc2ccccc2NC1=O)Nc1ccc(CCO)cc1 (stereo not given) | -3.77 |
| Cn1nc(C2CCN(C(=O)CCN3CCOCC3)CC2)c2cccnc21 | -13.8 |
| Cc1cccc(C2CC(=O)Nc3c2c(=O)[nH]n3C(C)C)c1 (stereo not given) | -3.33 |
| CC1CN(C)CCN1CC(=O)NCCOc1ccc(Cl)cc1 (stereo not given) | -8.69 |
| O=C(c1cnc(-c2noc3cc(N4CCCC4)ccc23)s1)N1CCCC1 | -3.83 |
| NC(=O)C1CN(c2ccc3cc(Br)ccc3n2)CCO1 (stereo not given) | 4.94 |
| CN(C)CC1(O)CCN(S(=O)(=O)c2ccc(F)cc2)C1 (stereo not given) | -3.09 |
| Cc1cc(C)nc(NC2CCOC3(CCCC3)C2)n1 (stereo not given) | 7.93 |
| Cn1cnc(S(=O)(=O)NCCN2CCCCCC2=O)c1Cl | -14.2 |
| Cc1c(C)n2c(SCC(=O)N3CCC(C)CC3)nnc2[nH]c1=O | 0.351 |

| Compound | cytotoxicity at 10 µM [%] |
| --- | --- |
| CN(Cc1ccco1)C1CCC12CCN(C(=O)c1ccco1)CC2 (stereo not given) | -10.9 |
| Cc1oncc1C(=O)N1CC[C@H]2CO[C@H](CN3CCCC3)[C@H]2C1 | 10.8 |
| COC(=O)c1ccc(C(=O)NCc2nn(C)c3c2COCC3)cc1 | 7.91 |
| OC1COCCN(Cc2cc(-c3ccccc3OC(F)(F)F)no2)C1 (stereo not given) | -12.7 |
| COCc1nc2ncc3c(=O)n(-c4cccc(OC)c4)ccc3n2n1 | 8.99 |
| CC(=O)NCCCC(=O)NC1(c2ccc(Cl)c(Cl)c2)CC1 | -7.79 |
| CC1(C)CN=C(N2CCN(CC3CCCO3)CC2)S1 (stereo not given) | -8.41 |
| Cc1ccc(C(=O)NCCNCC2CNc3ccnn3C2)cc1 (stereo not given) | 7.41 |
| CC(C)CN1CC(C(=O)NCCc2c[nH]cn2)CC1=O (stereo not given) | -3.62 |
| O=C(NCC1CCOCC1)c1cc(-c2cccnc2)c2cnccc2n1 | 13.2 |
| CC(=O)N1CCCC(C(=O)NCc2noc(Cc3ccccc3)n2)C1 (stereo not given) | 3.02 |
| COc1nccc(N2CC[C@@H](N3CCC(O)CC3)[C@H](O)C2)c1C#N | -152 |
| COc1ccc(OC)c(C(=O)Nc2cccnc2-n2cncn2)c1 | -17 |
| CC(=O)N[C@@H]1CN(C(=O)CC2CC2)C[C@H]1O | -7.1 |
| CCn1c(N)nc2cc(C(=O)NCCc3nnc(C)s3)cnc21 | -2.46 |
| O=C(c1nnn(-c2ccc(F)cc2)n1)N1CCC(O)CC1 | 5.86 |
| Cc1ccoc1C(=O)N1CCCN(Cc2cnn(C)c2)CC1 | -11.1 |
| Cc1nc(-n2nc(-c3cccs3)cc2N)[nH]c(=O)c1C | 4.84 |
| CC1c2ncc(COCC3CCOCC3)n2CCN1Cc1cccnc1 (stereo not given) | 5.95 |
| O=C1C(N2CCOCC2)CCCN1Cc1cccc(C(F)(F)F)c1 (stereo not given) | 0.174 |
| O=C1CCCN1Cc1ncn2c1CN(C(=O)c1cccc(F)c1)CCC2 | -12.1 |
| Cc1ccc(C(O)CNCc2c(C(C)C)nn(C)c2N(C)C)cc1 (stereo not given) | -11.8 |
